Converted amounts (≈) assume the structure as drawn.
Key:
Assay type in all cases: functional
Pseudomonas aeruginosa = assay: Antibacterial activity against Pseudomonas aeruginosa MTCC 1688 by broth dilution method
In short: (§1)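 Test bacteria kept on nutrient agar slants and subcultured in Petri dishes before testing. Nutrient agar and nutrient broth media. Compounds dissolved in acetone. MIC determined by broth dilution.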

Escherichia coli = assay: Antibacterial activity against Escherichia coli MTCC 443 by broth dilution method; in short: as §1
Staphylococcus aureus = assay: Antibacterial activity against Staphylococcus aureus MTCC 96 by broth dilution method; in short: as §1
Bacillus subtilis = assay: Antibacterial activity against Bacillus subtilis MTCC 441 by broth dilution method; in short: as §1
Aspergillus niger [1] = assay: Antifungal activity against Aspergillus niger MTCC 1344 at 150 ug/ml by agar cup diffusion method; conditions: read-out: IZ
In short: (§2)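 Agar cup diffusion on autoclaved potato dextrose agar (15 lb/inch², 20 min). A week-old culture was spread over the solidified agar, and 6 mm cups were bored. Compounds were in DMSO at 100–150; amphotericin-B reference at 50; DMSO control. Plates held at 28 °C for 48 h. Inhibition zone diameter read in mm.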

Candida albicans [2] = assay: Antifungal activity against Candida albicans MTCC 227 at 100 ug/ml by agar cup diffusion method; conditions: read-out: IZ; in short: as §2
Rhizopus arrhizus [3] = assay: Antifungal activity against Rhizopus oryzae MTCC 262 at 150 ug/ml by agar cup diffusion method; conditions: read-out: IZ; in short: as §2
Candida albicans [4] = assay: Antifungal activity against Candida albicans MTCC 227 at 150 ug/ml by agar cup diffusion method; conditions: read-out: IZ; in short: as §2
Aspergillus niger [5] = assay: Antifungal activity against Aspergillus niger MTCC 1344 at 100 ug/ml by agar cup diffusion method; conditions: read-out: IZ; in short: as §2
Rhizopus arrhizus [6] = assay: Antifungal activity against Rhizopus oryzae MTCC 262 at 100 ug/ml by agar cup diffusion method; conditions: read-out: IZ; in short: as §2
Aspergillus niger [7] = assay: Antifungal activity against Aspergillus niger MTCC 1344 at 50 ug/ml by agar cup diffusion method; conditions: MTCC 1344, read-out: IZ; in short: as §2
Rhizopus arrhizus [8] = assay: Antifungal activity against Rhizopus oryzae MTCC 262 at 50 ug/ml by agar cup diffusion method; conditions: MTCC 262, read-out: IZ; in short: as §2
Saccharomyces cerevisiae = assay: Antifungal activity against Saccharomyces cerevisiae MTCC 36 at 50 ug/ml by agar cup diffusion method; conditions: MTCC 36, read-out: IZ; in short: as §2
Candida albicans [9] = assay: Antifungal activity against Candida albicans MTCC 227 at 50 ug/ml by agar cup diffusion method; conditions: MTCC 227, read-out: IZ

SMILES | MIC (Pseudomonas aeruginosa) [µg/mL] | MIC (Escherichia coli) [µg/mL] | MIC (Staphylococcus aureus) [µg/mL] | MIC (Bacillus subtilis) [µg/mL] | zone of inhibition at 150 µg/mL (Aspergillus niger [1]) [mm] | zone of inhibition at 100 µg/mL (Candida albicans [2]) [mm] | zone of inhibition at 150 µg/mL (Rhizopus arrhizus [3]) [mm] | zone of inhibition at 150 µg/mL (Candida albicans [4]) [mm] | zone of inhibition at 100 µg/mL (Aspergillus niger [5]) [mm] | zone of inhibition at 100 µg/mL (Rhizopus arrhizus [6]) [mm] | zone of inhibition at 50 µg/mL (Aspergillus niger [7]) [mm] | zone of inhibition at 50 µg/mL (Rhizopus arrhizus [8]) [mm] | zone of inhibition at 50 µg/mL (Saccharomyces cerevisiae) [mm] | zone of inhibition at 50 µg/mL (Candida albicans [9]) [mm]
C=CC1(C)CCNc2c3c(-c4ccccc4)cc(C(F)(F)F)c(C#N)c3nn21 (configuration not stated) | 75 (≈ 196 µM) | 150 (≈ 392 µM) | 150 (≈ 392 µM) | 75 (≈ 196 µM) |  |  |  |  |  |  |  |  |  | 
N#Cc1c(-c2ccccc2)cc(C(F)(F)F)c2c3n(nc12)[C@@]1(c2ccccc2)CCCC[C@H]1CN3 | 75 (≈ 159 µM) | 37.5 (≈ 79.4 µM) | 37.5 (≈ 79.4 µM) | 75 (≈ 159 µM) | 10 | 9 | 9 | 11 |  |  |  |  |  | 
N#Cc1c(-c2ccccc2)cc(C(F)(F)F)c2c3n(nc12)C(c1ccccc1)CCN3 (configuration not stated) | 50 (≈ 119 µM) | 25 (≈ 59.7 µM) | 50 (≈ 119 µM) | 50 (≈ 119 µM) |  |  |  |  |  |  |  |  |  | 
N#Cc1c(C(F)(F)F)cc(-c2ccccc2)c2c3n(nc12)[C@H]1OCCC[C@H]1CN3 | 150 (≈ 377 µM) | 75 (≈ 188 µM) | 150 (≈ 377 µM) | 150 (≈ 377 µM) |  | 8 | 9 | 10 |  |  |  |  |  | 
N#Cc1c(-c2ccccc2)cc(C(F)(F)F)c2c3n(nc12)[C@H]1C=CC[C@H]1CN3 | 75 (≈ 197 µM) | 37.5 (≈ 98.6 µM) | 37.5 (≈ 98.6 µM) | 150 (≈ 394 µM) | 10 |  |  | 9 |  |  |  |  |  | 
C=CC1(C)CCNc2c3c(C(F)(F)F)cc(-c4ccccc4)c(C#N)c3nn21 (configuration not stated) | 150 (≈ 392 µM) | 150 (≈ 392 µM) | 75 (≈ 196 µM) | 150 (≈ 392 µM) | 8 | 7 |  | 8 | 7 |  |  |  |  | 
N#Cc1c(C(F)(F)F)cc(-c2ccccc2)c2c3n(nc12)C(c1ccccc1)CCN3 (configuration not stated) |  |  |  |  |  |  | 10 |  |  | 8 |  |  |  | 
N#Cc1c(-c2ccccc2)cc(C(F)(F)F)c2c3n(nc12)[C@H]1c2ccccc2C[C@H]1CN3 | 150 (≈ 348 µM) | 75 (≈ 174 µM) | 150 (≈ 348 µM) | 75 (≈ 174 µM) | 9 |  | 9 |  |  | 7 |  |  |  | 
N#Cc1c(-c2ccccc2)cc(C(F)(F)F)c2c3n(nc12)[C@H]1OCCC[C@H]1CN3 | 150 (≈ 377 µM) | 75 (≈ 188 µM) | 75 (≈ 188 µM) | 150 (≈ 377 µM) |  |  |  |  |  | 9 |  |  |  | 
CC1(c2ccccc2)CCNc2c3c(C(F)(F)F)cc(-c4ccccc4)c(C#N)c3nn21 (configuration not stated) | 75 (≈ 173 µM) | 37.5 (≈ 86.7 µM) | 75 (≈ 173 µM) | 75 (≈ 173 µM) |  | 8 | 12 | 9 |  |  |  |  |  | 
N#Cc1c(-c2ccccc2)cc(C(F)(F)F)c2c3n(nc12)[C@H]1C=CCC[C@H]1CN3 | 75 (≈ 190 µM) | 37.5 (≈ 95.1 µM) | 75 (≈ 190 µM) | 150 (≈ 380 µM) | 12 | 7 | 12 | 8 | 10 | 8 |  |  |  | 
C[C@@H]1[C@H](O)[C@@H](C)/C=C/C=C/C=C/C=C/C=C/C=C/C=C/[C@H](O[C@@H]2O[C@H](C)[C@@H](O)[C@H](N)[C@@H]2O)C[C@@H]2O[C@](O)(C[C@@H](O)C[C@@H](O)[C@H](O)CC[C@@H](O)C[C@@H](O)CC(=O)O[C@H]1C)C[C@H](O)[C@H]2C(=O)O [AMPHOTERICIN B] |  |  |  |  |  |  |  |  |  |  | 23.5 | 26 | 23 | 22

Source: ChEMBL document CHEMBL1149772, “GdCl(3) catalysed Grieco condensation: a facile approach for the synthesis of novel pyrimidine and annulated pyrimidine fused indazole derivatives in single pot under mild conditions and their anti-microbial activity” (2008)
